Only some compounds are listed: those with a hit (about 12% of all), similar ones and a draw of the others.
PKD1 kinase inh: inhibitors of human PKD1 kinase; Q15139; PKD1 kinase fluorescence polarization assay; inhibition, % (concentration not given with the values); hit rate 0.056% among 200,000; AID 797
Rad51 HR inh: blocks human Rad51 in homologous recombination; hRad51 DNA strand exchange, fluorescence dequenching; Q06609; inhibition, % at 10 µM; hit rate 0.085% among 200,000;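 active means inhibition above 40% at the single screening dose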
Target sequence (Q06609 whole entry, looked up): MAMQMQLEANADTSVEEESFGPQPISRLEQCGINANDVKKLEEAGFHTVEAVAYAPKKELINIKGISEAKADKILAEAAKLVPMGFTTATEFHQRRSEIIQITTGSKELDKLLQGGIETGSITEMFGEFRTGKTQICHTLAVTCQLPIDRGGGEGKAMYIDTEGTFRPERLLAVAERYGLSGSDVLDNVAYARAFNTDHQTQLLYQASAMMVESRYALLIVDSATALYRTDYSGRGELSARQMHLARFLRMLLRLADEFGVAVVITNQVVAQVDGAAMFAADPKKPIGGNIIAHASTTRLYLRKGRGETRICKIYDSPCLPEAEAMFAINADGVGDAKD
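System: human Rad51 nucleoprotein filaments preassembled on unlabelled ssDNA. Reagent: labelled 47-mer dsDNA for strand exchange. Schedule: 30-min compound preincubation and 15-min exchange, both room temperature. Measured by: FRET fluorescence dequenching, excitation 485 nm, emission 520 nm. Read-out: Fluorescence-based percent inhibition, control- and blank-normalised. Benchmarks: plate controls and plate blanks.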
Wee1 stabilizer: human Wee1 degradation inhibition, primary screen; P30291; HeLa Luc-Wee1K328M stability, luciferase luminescence; 100% = proteasome inhibitor MG132 effect; reporter increase, % at 5 µM; hit rate 1.2% among 220,000;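 active means activation above the mean of all tested compounds plus 3 SD, set per screening run, cut at about 8.8% in these data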;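 further: cells exposed to compound for 20 h before luminescence read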
CHOP inh: CHOP inhibition in unfolded protein response | hit rate 3.8% among 220,000 | inhibition, % at 10 µM | CHO-K1 CHOP-promoter luciferase, tunicamycin-induced, 15-18 h | AID 2732;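 active means compounds that reduced the stress-induced luciferase reporter signal by more than about 70% of percent inhibition, limit read from the data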
L major viab: inhibitors of Leishmania major promastigote growth | Leishmania major promastigotes, resazurin fluorescence viability | inhibition, % at 10 µM | hit rate 9% among 200,000 | AID 1063;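 further: promastigotes grown with compound for 44 hours at 28 °C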
Arbovirus anti: blocks arbovirus infection; arbovirus infection cell-based antiviral screen; inhibition, % at 10 µM; hit rate 0.37% among 200,000; in the data active means inhibition above about 30%
Of the large screens only hits and unclear results are named; the others gave an inactive call. Unless noted, no stated cut-off is given here; in the data, active means inhibition above about 50%; inactive means the rest.

Cc1ccc(N=C(N)N=C(N)N)c(C)c1	none (no result: PKD1 kinase inh, L major viab, Arbovirus anti)
O=C(COC(=O)c1ccc(=O)[nH]c1)Nc1cccc(S(=O)(=O)N2CCOCC2)c1	none (no result: PKD1 kinase inh, L major viab, Arbovirus anti)
CC(=O)Nc1ccc(-c2csc(NCc3ccccc3)n2)cc1	L major viab 60.3
Cc1ccnc2ccc(-c3nc4ccccc4o3)cc12	none (no result: CHOP inh)
O=C(CSc1cc(Cl)ccc1Cl)NC1CCCc2ccccc21 (stereo not drawn)	L major viab 57
CCSc1nc2sc3c(c2c(=O)[nH]1)CCc1ccccc1-3	CHOP inh 84 (no result: Rad51 HR inh)
CCNc1ccc(Br)cc(C(=O)/C=C/c2ccccc2Cl)c1=O	L major viab 99 (no result: CHOP inh, Arbovirus anti)
COc1ccc(CC(=O)NCc2ccc3c(c2)cc(C)n3C)cc1OC	none
CC1(C)CC(=O)C(C=Nc2ccc(NC3=C(C#N)C(=O)CC(C)(C)C3)cc2)=C(O)C1	none
O=C(CSc1nc2ccccc2o1)N1c2ccccc2Sc2ccc(C(F)(F)F)cc21	L major viab 80 (no result: Rad51 HR inh)
OCC1(Cc2ccc(Cl)cc2)CCN(CCCc2ccccc2)CC1	L major viab 95
Cc1ccc(N2C(=O)N(CC(=O)C(C)(C)C)c3ccccc3S2(=O)=O)cc1	none
Cc1cc(C)c(S(=O)(=O)N2CCN=C2c2ccccc2)cc1C	none
COc1ccc(C(=O)N2CCC(n3c(C)nc4cc(F)ccc43)CC2)cc1	none
CCOc1ccccc1OCC(=O)Nc1ccc(N2CCCCC2)cc1	none
Cc1ccc(Cl)cc1N1CCN(Cc2nnnn2Cc2ccco2)CC1	CHOP inh 72.4 (no result: Rad51 HR inh)
O=C(NCCc1ccccc1)[C@@H]1CC=C[C@@H]2CCN(C3CCCCC3)C(=O)[C@@H]21	none (no result: PKD1 kinase inh, Wee1 stabilizer, CHOP inh, L major viab, Arbovirus anti)
O=C(Cn1ccc(C(F)(F)F)n1)N/N=C/c1ccc2c(c1)OCO2	none
c1ccc(-c2nc(NCc3ccco3)c3oc4ccccc4c3n2)cc1	CHOP inh 92
O=C(NC1CCCCC1)N1CCC(c2nc3ccccc3[nH]2)CC1	none
COc1cccc(OCCCCN2CCCCC2)c1	L major viab 97
CCC(C)(C)n1nnnc1CN(Cc1cccs1)Cc1cc2cc(OC)ccc2[nH]c1=O	none (no result: PKD1 kinase inh, Wee1 stabilizer, L major viab)
COc1cc(C(=S)N2CCCCC2)ccc1OCC(=O)Nc1ccccc1Cl	L major viab 66
Cc1cc(C)cc(NC(=S)NCC2CCN(C(C)c3ccccc3)C2)c1 (stereo not drawn)	L major viab 71.8 (no result: Rad51 HR inh)
CCOC(=O)C1(CCOc2ccccc2)CCN(Cc2cnc(SC)nc2)CC1	L major viab 86
CC(=O)NC(Cc1ccccc1C)C(=O)NC1CCN(C(=O)c2cccc(C)c2)CC1 (stereo not drawn)	none
Cc1oc(S(=O)(=O)N2CCCCC2)cc1NC(=O)Nc1ccc(Cl)cc1	none (no result: PKD1 kinase inh, L major viab, Arbovirus anti)
CCCCOc1ccc(/C=C/C2=CC(C)(C)NC(=S)N2)cc1OCC	none
COc1cc(/C=N/Nc2nc3ccccc3[nH]2)cc(OC)c1O	none
O=C1C(Nc2cccc(O)c2)=C(N2CCCCC2)C(=O)c2ccccc21	L major viab 98
COc1cccc(CNC(=O)C(c2ccc(Cl)cc2)C(C)C)c1 (stereo not drawn)	L major viab 57
CC(=O)Nc1ccc(-c2nnc(SCC(=O)n3c4c(c5ccccc53)CCCC4)n2C)cc1	CHOP inh 78.4
CCn1c(NCc2ccccc2Cl)nc2ccccc21	L major viab 51
O=C(O)Cc1cn(Cc2ccc(F)cc2)c2ccccc12	none
O=C1O/C(=C/c2ccccc2)c2ccccc21	none
Cc1ccc2cc(C#N)c(NCCNC(=O)C3CC3)nc2c1C	none (no result: Rad51 HR inh)
COCCNC(=S)Nc1cc(OC)c(OC)cc1C#N	none
Cn1c(SCC(=O)Nc2ccc(F)cc2)nc2c([nH]c3ccccc32)c1=O	CHOP inh 85
O=S(=O)(Nc1nc2ccccc2s1)c1ccc(Cl)nc1	none (no result: PKD1 kinase inh, L major viab, Arbovirus anti)
CC(=O)N1CCCc2cc(S(=O)(=O)N(C)Cc3ccccc3)ccc21	L major viab 61.0
Cc1ccc(Oc2ncc(CN3CCOCC3)s2)cc1	L major viab 77
OC(CC#CCN1CCCC1)(c1ccccc1)c1ccccc1	none (no result: PKD1 kinase inh, L major viab, Arbovirus anti)
COc1ccc(-c2nc3ccccc3[nH]2)cc1	none (no result: CHOP inh)
OCC1(CCCc2ccccc2)CCN(C2CCSCC2)CC1	L major viab 84
O=C(C1=NOC(CNc2ncc(C(F)(F)F)cc2Cl)C1)N1CCOCC1 (stereo not drawn)	none
CC(C)Cn1c(N)c(C(=O)NCC2CCCO2)c2nc3ccccc3nc21 (stereo not drawn)	L major viab 59
O=C(Nc1cccc(Cl)c1)Nc1cc(S(=O)(=O)N2CCCCC2)ccc1Cl	CHOP inh 87
CC(=O)Nc1ccc(Nc2ncnc3c2cnn3-c2cccc(C)c2)cc1	L major viab 75
CCc1cccc(CC)c1NC(=O)COC(=O)/C(C#N)=C/c1ccc(OC)cc1	CHOP inh 75.0
Cc1ccc(-n2c(=O)c3c(n4cnnc24)-c2ccccc2CC32CCCCC2)cc1	L major viab 95.8
COC(=O)CN(c1cc([N+](=O)[O-])ccc1OC)S(C)(=O)=O	none
CCN(CC)CCn1c(=N)n(CC(O)COc2cccc(C)c2)c2ccccc21 (stereo not drawn)	L major viab 100
CC(=O)Nc1cc(Cl)ccc1OS(=O)(=O)c1ccc(C)cc1	none
Cn1c(SCC(=O)Nc2ccc3c(c2)oc2ccccc23)nnc1-c1ccccc1	CHOP inh 87.5
CSc1cccc(NC(=O)C2(S(=O)(=O)c3ccc(C)cc3)CC2)c1	none
CC(=O)Nc1cc(N=Cc2ccc(O)cc2O)c(Cl)cc1Cl	none
COC(=O)c1ccc(C(=O)O)nc1	none (no result: PKD1 kinase inh, L major viab, Arbovirus anti)
Cc1cccc(OCCCn2ccnc2)c1	L major viab 98.4
CC1(C)CNc2cc([N+](=O)[O-])ccc2S1	CHOP inh 85.0
O=C(Nc1cccc(S(=O)(=O)N2CCCC2)c1)c1ccc2c(=O)n3c(nc2c1)CCCCC3	L major viab 82
Cc1ccc2[nH]c(=O)c(CN(Cc3ccc4c(c3)OCO4)Cc3nnnn3Cc3ccco3)cc2c1	L major viab 100.0
OCCC1CN(Cc2c(F)cccc2Cl)CCN1C1CCCCC1 (stereo not drawn)	L major viab 52.8
CC1CCCCN1C(=S)Nc1ccc2nc3n(c(=O)c2c1)CCCCC3 (stereo not drawn)	L major viab 59
COc1ccc(Br)cc1/C=C\C(=O)NCc1cccnc1	none
CCP(=O)(c1cccc([N+](=O)[O-])c1)c1cccc([N+](=O)[O-])c1	none (no result: PKD1 kinase inh, L major viab, Arbovirus anti)
CCCn1c(NCc2ccccc2NS(=O)(=O)c2ccc(C)cc2)nc2ccccc21	L major viab 96

Assay outcomes deposited in PubChem by several laboratories.
